Data on 9 molecules can be found in ChEMBL document CHEMBL1144306, “1-Hydroxyalkyl-3-phenylthioureas as novel HDL-elevating agents” (2005).

Holding throughout (assay type): functional
The subject of test [1] is Rattus norvegicus. Put plainly: Effect on level of triglyceride in (relative to untreated control) in cholesterol fed-male rats at 75 mg/kg/day. The method in brief:
(§1)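 Serum triglycerides were measured in groups of six male Sprague–Dawley rats on a cholic acid/cholesterol-supplemented diet. Compound was dosed in the diet, ad libitum, for eight days. Results are % change relative to untreated controls, with significance at p < 0.05.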

The subject of test [2] is Rattus norvegicus. The experiment in a line: Effect on level of apolipoprotein (Apo) AI (relative to untreated control) in cholesterol fed-male rats at 75 mg/kg/day. An outline of the steps:
(§2)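 Six male Sprague–Dawley rats per group, fed a cholic acid/cholesterol-supplemented diet, received compound in the diet ad libitum for eight days. Serum Apo A–I was measured by SDS-PAGE or by rat competition ELISA and reported as % change versus untreated controls (p < 0.05). Gemfibrozil was the internal positive control in each study.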

For test [3], the system named is Rattus norvegicus. Put plainly: Effect on level of high density lipoprotein cholesterol (relative to untreated control) in cholesterol fed-male rats at 75 mg/kg/day. An outline of the steps: (§3)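 Male Sprague–Dawley rats (groups of six) fed a cholic acid- and cholesterol-supplemented diet; compound mixed into the diet, given ad libitum for eight days. Lipoproteins were separated by ultracentrifugation, and cholesterol was measured by an enzymatic colorimetric method. Results are % change versus untreated controls, with significance at p < 0.05.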

For test [4], the system named is Rattus norvegicus. Put plainly: Effect on level of total cholesterol (relative to untreated control) in cholesterol fed-male rats at 75 mg/kg/day. An outline of the steps:
as §3

The test system of test [5] is Rattus norvegicus. The experiment in a line: Effect on change in body weight gain (relative to untreated control) in cholesterol fed-male rats at 75 mg/kg/day. The method in brief: (§4)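 Male Sprague–Dawley rats, six per group, on a cholic acid- and cholesterol-supplemented diet. Compounds were mixed into the diet and given ad libitum for eight days. Change in body weight gain is expressed as a percentage of untreated controls. Significance was set at p < 0.05 versus untreated controls.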

Test [6] deals with Rattus norvegicus. Put plainly: Effect on level of high density lipoprotein cholesterol (relative to untreated control) in cholesterol fed-male rats at 74 mg/kg/day. The method in brief:
as §3

Test [7] relates to Rattus norvegicus. Put plainly: Effect on change in body weight gain (relative to untreated control) in cholesterol fed-male rats at 74 mg/kg/day. The method in brief:
as §4

Test [8] has as its system Rattus norvegicus. The experiment in a line: Effect on level of apolipoprotein (Apo) AI (relative to untreated control) in cholesterol fed-male rats at 74 mg/kg/day. The method in brief: as §2
Test [9] relates to Rattus norvegicus. The experiment in a line: Effect on level of total cholesterol (relative to untreated control) in cholesterol fed-male rats at 74 mg/kg/day. An outline of the steps:
as §3

The subject of test [10] is Rattus norvegicus. Put plainly: Effect on level of triglyceride in (relative to untreated control) in cholesterol fed-male rats at 74 mg/kg/day. An outline of the steps:
as §1

Test [11] deals with Rattus norvegicus. The experiment in a line: Effect on level of triglyceride in (relative to untreated control) in cholesterol fed-male rats at 68 mg/kg/day. An outline of the steps:
as §1

The test system of test [12] is Rattus norvegicus. Put plainly: Effect on change in body weight gain (relative to untreated control) in cholesterol fed-male rats at 68 mg/kg/day. An outline of the steps: as §4
The subject of test [13] is Rattus norvegicus. Put plainly: Effect on level of apolipoprotein (Apo) AI (relative to untreated control) in cholesterol fed-male rats at 68 mg/kg/day. An outline of the steps:
as §2

The test system of test [14] is Rattus norvegicus. Put plainly: Effect on level of high density lipoprotein cholesterol (relative to untreated control) in cholesterol fed-male rats at 68 mg/kg/day. An outline of the steps: as §3
In test [15] the test system is Rattus norvegicus. The experiment in a line: Effect on level of total cholesterol (relative to untreated control) in cholesterol fed-male rats at 68 mg/kg/day. An outline of the steps: as §3
Test [16] relates to Rattus norvegicus. The experiment in a line: Effect on level of total cholesterol (relative to untreated control) in cholesterol fed-male rats at 42 mg/kg/day. An outline of the steps:
as §3

Test [17] deals with Rattus norvegicus. Put plainly: Effect on level of apolipoprotein (Apo) AI (relative to untreated control) in cholesterol fed-male rats at 42 mg/kg/day. The method in brief:
as §2

Test [18] deals with Rattus norvegicus. Put plainly: Effect on change in body weight gain (relative to untreated control) in cholesterol fed-male rats at 42 mg/kg/day. An outline of the steps: as §4
Test [19] has as its system Rattus norvegicus. The experiment in a line: Effect on level of high density lipoprotein cholesterol (relative to untreated control) in cholesterol fed-male rats at 42 mg/kg/day. An outline of the steps:
(§5)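 Cholic acid/cholesterol-fed male Sprague–Dawley rats (n = 6 per group) were dosed via diet ad libitum for eight days. Lipoproteins were separated by ultracentrifugation and HDL cholesterol was quantified by an enzymatic colorimetric method. Values are % change relative to untreated controls, with significance at p < 0.05. Gemfibrozil was the internal positive control.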

Test [20] has as its system Rattus norvegicus. The experiment in a line: Effect on level of triglyceride in (relative to untreated control) in cholesterol fed-male rats at 42 mg/kg/day. The method in brief:
as §1

Test [21] deals with Rattus norvegicus. The experiment in a line: Effect on level of high density lipoprotein cholesterol (relative to untreated control) in cholesterol fed-male rats at 36 mg/kg/day. An outline of the steps:
as §5

In test [22] the test system is Rattus norvegicus. Put plainly: Effect on level of apolipoprotein (Apo) AI (relative to untreated control) in cholesterol fed-male rats at 36 mg/kg/day. The method in brief: as §2
For test [23], the system named is Rattus norvegicus. Put plainly: Effect on level of triglyceride in (relative to untreated control) in cholesterol fed-male rats at 36 mg/kg/day. An outline of the steps: as §1
Test [24] concerns Rattus norvegicus. Put plainly: Effect on level of total cholesterol (relative to untreated control) in cholesterol fed-male rats at 36 mg/kg/day. The method in brief: as §3
In test [25] the test system is Rattus norvegicus. Put plainly: Effect on change in body weight gain (relative to untreated control) in cholesterol fed-male rats at 36 mg/kg/day. An outline of the steps:
as §4

The test system of test [26] is Rattus norvegicus. Put plainly: Effect on level of triglyceride in (relative to untreated control) in cholesterol fed-male rats at 50 mg/kg/day. An outline of the steps:
as §1

Test [27] deals with Rattus norvegicus. The experiment in a line: Effect on change in body weight gain (relative to untreated control) in cholesterol fed-male rats at 50 mg/kg/day. An outline of the steps:
as §4

In test [28] the test system is Rattus norvegicus. Put plainly: Effect on level of total cholesterol (relative to untreated control) in cholesterol fed-male rats at 50 mg/kg/day. An outline of the steps:
as §3

Test [29] has as its system Rattus norvegicus. The experiment in a line: Effect on level of high density lipoprotein cholesterol (relative to untreated control) in cholesterol fed-male rats at 50 mg/kg/day. The method in brief:
as §5

The subject of test [30] is Rattus norvegicus. The experiment in a line: Effect on level of apolipoprotein (Apo) AI (relative to untreated control) in cholesterol fed-male rats at 50 mg/kg/day. An outline of the steps: as §2
In test [31] the test system is Rattus norvegicus. The experiment in a line: Effect on level of total cholesterol (relative to untreated control) in cholesterol fed-male rats at 51 mg/kg/day. The method in brief:
as §3

Test [32] has as its system Rattus norvegicus. Put plainly: Effect on level of high density lipoprotein cholesterol (relative to untreated control) in cholesterol fed-male rats at 51 mg/kg/day. The method in brief:
as §5

Test [33] concerns Rattus norvegicus. The experiment in a line: Effect on level of apolipoprotein (Apo) AI (relative to untreated control) in cholesterol fed-male rats at 51 mg/kg/day. The method in brief:
as §2

The subject of test [34] is Rattus norvegicus. The experiment in a line: Effect on level of triglyceride in (relative to untreated control) in cholesterol fed-male rats at 51 mg/kg/day. The method in brief: as §1
For test [35], the system named is Rattus norvegicus. The experiment in a line: Effect on change in body weight gain (relative to untreated control) in cholesterol fed-male rats at 51 mg/kg/day. An outline of the steps: as §4
Test [36] concerns Rattus norvegicus. The experiment in a line: Effect on level of apolipoprotein (Apo) AI (relative to untreated control) in cholesterol fed-male rats at 67 mg/kg/day. An outline of the steps: as §2
The subject of test [37] is Rattus norvegicus. The experiment in a line: Effect on change in body weight gain (relative to untreated control) in cholesterol fed-male rats at 67 mg/kg/day. An outline of the steps: as §4
Test [38] relates to Rattus norvegicus. The experiment in a line: Effect on level of total cholesterol (relative to untreated control) in cholesterol fed-male rats at 67 mg/kg/day. An outline of the steps:
as §3

Test [39] concerns Rattus norvegicus. The experiment in a line: Effect on level of triglyceride in (relative to untreated control) in cholesterol fed-male rats at 67 mg/kg/day. The method in brief:
as §1

In test [40] the test system is Rattus norvegicus. The experiment in a line: Effect on level of high density lipoprotein cholesterol (relative to untreated control) in cholesterol fed-male rats at 67 mg/kg/day. An outline of the steps:
as §3

As to `Cc1ccc(Cl)cc1N/C(S)=N/[C@H](C)CO`, the Activity is -23% in [1]; 6% in [2]; 13% in test [3]; 85% in test [4]; -4% in test [5].
On to `Cc1ccc(Cl)cc1/N=C(\S)NCCCO`, for which the Activity in [6] is given as 82%; in [7] it was -63%; in test [8] it was 24%; in test [9], 3%; in test [10], -80%.
Consider `OCC/N=C(\S)Nc1cc(Cl)ccc1Cl`, for which the Activity in [11] was -13%; in [12], -66%; in test [13] it was 36%; in test [14], 71%; in test [15], 21%.
For `Cc1cc(Cl)ccc1/N=C(\S)NCCO`, the Activity is recorded as 17% in [16]; 18% in [17]; -229% in test [18]; 53% in test [19]; -8% in test [20].
For the molecule `Cc1ccc(Cl)cc1/N=C(\S)NCCS`, the Activity was 25% in test [21]; 10% in [22]; -3% in [23]; 8% in test [24]; -20% in test [25].
For `Cc1ccc(C)c(OCCCC(C)(C)C(=O)O)c1` [GEMFIBROZIL], the Activity in test [26] is reported as -29%; in [27], 2%; in [28], -23%; in test [29], 104%; in test [30] it was 54%.
For the molecule `Cc1ccccc1/N=C(\S)NCCO`, the Activity in [31] is listed as 66%; in test [32], 3%; in test [33] it was -18%; in test [34], -51%; in test [35], -138%.
On to `Cc1ccc(Cl)cc1N/C(S)=N/C[C@H](C)O`, for which the Activity in test [11] was -75%; in test [12], -68%; in test [13] it was 8%; in [14] it was 33%; in test [15] it was 30%.
Consider `Cc1c(Cl)cccc1/N=C(\S)NCCO`, for which the Activity is recorded as 27% in test [36]; -56% in test [37]; 10% in test [38]; -16% in test [39]; 63% in test [40].
